Rows were chosen to be rich in hits. Some 3.7% of all compounds tested hit in one or more screens of this group.
MDM2 E3 inh: Mdm2 E3 ligase (human) inhibition | signal enhancement, % at 5 µM | 0.11% of 210,000 active | cell-based MDM2 ubiquitination luciferase reporter, 2 h; 0 = plate control, 100 = twice control, blank-subtracted;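 active = signal enhancement of 30% or more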;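 also: luminescence tracks abundance of the self-degrading MDM2-luciferase fusion protein; higher signal means inhibition of MDM2 E3 ligase activity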
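Assay system: stable mammalian line carrying autodegrading MDM2–luciferase fusion reporter; amount: 2000 cells seeded into each well; buffer or medium: DMEM; benchmarks: plate control and blank wells; signal: luciferase luminescence; timing: 2 h compound exposure at 37 °C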
Beta2AR agonist: agonists of human beta-2 adrenergic receptor inducing internalization; P07550; Am2.2-beta2AR cells, FAP receptor internalization, flow cytometry; response, % (concentration not given with the values); 0.43% of 340,000 active;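 active = response above a set limit, near 3 SD of response in nonfluorescent compounds, cut at about 42% in these data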
Target sequence (P07550 whole entry, looked up): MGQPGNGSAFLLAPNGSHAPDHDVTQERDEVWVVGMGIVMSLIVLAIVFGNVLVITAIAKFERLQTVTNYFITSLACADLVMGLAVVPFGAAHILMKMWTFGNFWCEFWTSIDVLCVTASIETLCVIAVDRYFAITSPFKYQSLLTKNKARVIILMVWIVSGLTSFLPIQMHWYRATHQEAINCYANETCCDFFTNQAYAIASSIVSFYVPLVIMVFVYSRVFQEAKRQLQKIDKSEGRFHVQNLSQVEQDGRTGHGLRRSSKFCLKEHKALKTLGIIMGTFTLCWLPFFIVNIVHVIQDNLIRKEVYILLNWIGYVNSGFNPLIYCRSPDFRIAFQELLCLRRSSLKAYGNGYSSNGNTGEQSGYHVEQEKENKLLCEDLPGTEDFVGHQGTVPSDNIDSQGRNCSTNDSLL
Mdm2 MdmX PPI: disrupts the human Mdm2-MdmX interaction; O15151+Q00987; inhibition, % at 8 µM; 3% of 330,000 active; SaOS-2 split-luciferase Mdm2/MdmX complementation, luminescence;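 active = inhibition of at least 50% at 8 µM in the primary screen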
Dynein cargo inh: blocks dynein driven cargo transport along microtubules | AID 1381 | 3617.4 mouse cells, GR-EGFP nuclear translocation imaging; test concentration mostly 20 µM; stimulated with dexamethasone, 1 µM; hits give low values | z-score, hits read low | 0.47% of 220,000 active;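 active = plate z-score of nuclear minus cytoplasmic receptor signal below a set negative limit, without overly bright fluorescence or cell loss, cut at about -3.5 in these data, passing the limit was not always enough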;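 also: z-score of nuclear minus cytoplasmic ring GR-EGFP intensity difference per well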
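medium = tetracycline-free induction medium containing charcoal-stripped FBS | also added = 1.0 µM final dexamethasone stimulus | schedule = 48 h induction, 1 h compound, 30 min dex at 37 °C | technique = fixed, Hoechst-stained cells imaged at 10x for EGFP | measure = GR-EGFP nuclear translocation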
CHOP UPR activ: activators of apoptotic arm of unfolded protein response (CHOP) | AID 449763 | CHO-CHOP luciferase reporter, UPR activation, luminescence; percent of tunicamycin response over DMSO baseline | 0.34% of 330,000 active | activation, % at 10 µM;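 active = at 10 µM dose, activation of 40% or more, normalized to positive control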;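 also: 100% = tunicamycin at 10 µg/mL and 0% = DMSO alone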
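System: CHO CHOP reporter cells. Amount: 500 cells per well. Buffer or medium: F12 medium, 10% FBS. Compound dosing: one dose, 10 µM in 0.5% DMSO. Incubation: 6 h compound exposure at 37 °C after overnight seeding. Technique: Steady-Glo luciferase luminescence. Benchmarks: tunicamycin and DMSO controls.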
UPR XBP1 act: adaptive UPR (XBP1) activation; 0.33% of 330,000 active; CHO-XBP1 luciferase reporter, IRE1-XBP1 UPR activation, luminescence; percent of tunicamycin response, DMSO as zero; activation, % at 20 µM; AID 463104;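 active = versus positive control, 20 µM dose yields 30% or more activation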;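 also: 100% = tunicamycin at 10 µg/mL and 0% = DMSO only wells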
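Material – CHO cell line with stable XBP1 luciferase reporter · Buffer or medium – F12 plus 10% FBS · Compound – single point, 20 µM final compound, 1% DMSO · Schedule – 16-18 h cell attachment at 37 °C, then 6 h compound exposure · Signal – Steady-Glo luminescence read · Benchmarks – high control tunicamycin 10 µg/mL final, low control DMSO vehicle only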
Dynein confirm: dynein cargo transport inhibition, confirmation. 3617.4 GR-EGFP nuclear translocation imaging, dexamethasone-induced. 69% of 1,000 active. AID 463116. calls only at 20 µM. shares compounds with Dynein cargo inh;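 active = inhibition of receptor movement into the nucleus at or above a set limit in both runs, with normal cell brightness and cell count; inconclusive = limit reached in only one run, brightness and count normal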;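 also: dexamethasone at 1 µM final in well for 30 min; nuclear minus cytoplasmic GR-EGFP mean intensity difference in channel 2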
CHOP UPR conf: apoptotic UPR (CHOP) activation, confirmed; 64% of 1,000 active; AID 463112; CHO-CHOP cells, CHOP-luciferase reporter luminescence; percent of tunicamycin response, DMSO as zero; shares compounds with CHOP UPR activ; activation, % at 10 µM; in the data active = activation above about 33%;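 also: 0% = DMSO wells and 100% = tunicamycin 10 µg/mL wells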
UPR XBP1 confirm: adaptive UPR (XBP1) activation, confirmed | shares compounds with UPR XBP1 act | CHO-XBP1 IRE1-XBP1 luciferase reporter, luminescence | activation, % at 20 µM | 63% of 1,000 active | AID 485299;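 active = reporter signal at least 30% of the positive control's activation in two or more of four replicate wells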;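 also: plate controls were DMSO negative control for no effect and tunicamycin 10 µg/mL positive control for full effect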
Starred values were filed as active, the others as inactive; i = inactive; u = inconclusive; x = no result given; + = active, no number.

SMILES	MDM2 E3 inh	Beta2AR agonist	Mdm2 MdmX PPI	Dynein cargo inh	CHOP UPR activ	UPR XBP1 act	Dynein confirm	CHOP UPR conf	others
CCOC(=O)Nc1oc2ccccc2c(=O)c1C	x	-13	16	0.5	1	2	x	x
O=C1ON=C(c2ccccc2)/C1=C\c1ccco1	-9	0	9	-4.4*	3	11	+	x
CC(C)c1ccc(/C=C/C(=O)n2nnc3ccccc32)cc1	-4	16	24	-4.5*	69*	2	+	17
CCN(CC)C(=O)c1cc([N+](=O)[O-])cc2c1-c1ccc([N+](=O)[O-])cc1C2=C(C#N)C#N	4	37	25	-4.9*	169*	8	u	27
COc1ccc(C=NN=C2c3ccccc3-c3ccccc32)cc1O	x	-16	x	x	x	x	x	x
CCOC(=O)C(=Cc1ccc(-n2cncn2)cc1)C(=O)OCC	1	5	31	-6.8*	119*	-3	+	93*
CC(C)Cn1c(C23CC4CC(CC(C4)C2)C3)n[nH]c1=S	x	2	8	x	0	-3	x	x
Nc1ncnc2c(C3OC(CO)C(O)C3O)c[nH]c12 (stereo unspecified)	x	-4	x	x	x	x	x	x
COc1ccccc1-c1cnn2c(NC3CCCC3)cc(C)nc12	x	-3	-18	x	8	1	x	x
Cc1ccc2c(c1)c1c3n2CCN=C3CCC1	-4	5	14	-0.47	0	-1	x	x
CCC(=O)N1CCN(c2ccc(NC(=O)c3ccc([N+](=O)[O-])o3)cc2)CC1	-23	-1	x	-4*	x	x	+	x
Clc1ccccc1Cc1noc(CN2CCCCC2CCc2ccccn2)n1 (stereo unspecified)	-5	-22	4	-0.75	0	3	x	x
COC(=O)c1cc([N+](=O)[O-])c(-n2ccnc2)c([N+](=O)[O-])c1	-1	7	-2	-3.5*	7	91*	+	x	UPR XBP1 confirm=187*
Cc1cc(C)nc(S/C=C/C(=O)c2ccccc2F)n1	39*	30	26	-3.7*	73*	0	+	8
Cn1nnnc1SC1CC(=O)N(c2ccccc2)C1=O (stereo unspecified)	x	3	5	-4.6*	1	0	+	x
CCc1ccc([C@@H]2CC=C(C(=O)O)[C@H](c3ccccc3F)N2S(=O)(=O)c2ccc(C)cc2)cc1	x	-9	-10	x	-1	-1	x	x
CC(C)C[C@H](NC(=O)c1[nH]cnc1C(=O)N[C@H](C)c1ccccc1)C(=O)OCc1ccccc1	x	11	-12	-0.63	1	-2	x	x
CC(=O)Nc1c([N+](=O)[O-])cc(C)c(Cl)c1[N+](=O)[O-]	4	2	-25	-5.8*	-3	0	+	x
CCOc1ccc(/C=C/[N+](=O)[O-])c2ccccc12	24	78*	47	-3.9*	221*	-4	i	-9
O=C1ON=C(c2ccc(Cl)cc2)/C1=C/c1ccc(O)cc1	-7	x	17	-5*	107*	-2	+	21
Cc1ccc(C2OC(=O)C=C2c2ccccc2)cc1 (stereo unspecified)	x	-1	13	x	1	-1	x	x
CCn1nc(C)cc1C(=O)Sc1cccc(Cl)c1	-18	1	-4	-3.5*	5	49*	+	x	UPR XBP1 confirm=5
CCCn1c(CC)nc([N+](=O)[O-])c1S(=O)(=O)c1ccccc1	-9	37	30	-5.1*	104*	-6	+	71*
COc1ccc(C2=CC(=O)N(Nc3ccccc3)C2=O)cc1	-10	x	-15	-5.1*	48*	-4	+	149*
O=C(NC1CCCC1)C(c1ccc(F)cc1)N(Cc1ccc(F)cc1)C(=O)CCl (stereo unspecified)	-6	0	17	-4.4*	48*	-1	+	93*
SMILES	MDM2 E3 inh	Beta2AR agonist	Mdm2 MdmX PPI	Dynein cargo inh	CHOP UPR activ	UPR XBP1 act	Dynein confirm	CHOP UPR conf	others
Cc1nc([N+](=O)[O-])c(Br)n1CC(=O)c1ccc(Cl)cc1	-17	25	36	-6.5*	58*	-6	+	60*
COCCn1c(SCC(=O)Nc2ccccc2F)nc2c([nH]c3ccccc32)c1=O	x	-1	36	x	1	-5	x	x
CCCC(C)NC(=S)Nc1cc(C)cc(C)c1 (stereo unspecified)	-7	4	10	1.1	-1	-1	x	x
O=C(NC1CCCc2c1cnn2-c1ccc(F)cc1F)c1ccccn1 (stereo unspecified)	19	1	-20	0.088	-1	0	x	x
CSCCOC(=O)C1=C(C)NC(=O)NC1c1ccc2c(c1)OCO2 (stereo unspecified)	x	-2	8	x	0	-3	x	x
Cc1ccc(O)c(CNc2nc3ccccc3n2C(C)C)c1	x	-2	5	x	1	-1	x	x
Cc1ccc(N(CC(=O)N2CCCCCC2)S(=O)(=O)c2ccccc2)cc1	x	4	-16	x	2	0	x	x
CC1=CC(=O)C=C(C)C1=NOS(=O)(=O)c1ccccc1	-36	33	x	-5*	x	x	+	x
O=C(/C=C\c1ccccc1OC(=O)c1ccccc1F)c1cc2ccccc2o1	-14	24	-17	-4.7*	55*	12	+	287*
CCOc1ccccc1N1CCN(C(=O)C2=CC=CN3CCS(=O)(=O)N=C23)CC1	x	-4	-8	x	0	-3	x	x
COc1ccc(S(=O)(=O)N(CC(=O)N2CCN(c3ccccc3OC)CC2)c2ccccc2)cc1	5	-4	15	1.2	0	-4	x	x
O=C(NC(=S)Nc1ccc(NC(=O)c2ccccc2)cc1)c1ccc(F)cc1	x	-1	16	x	5	5	x	x
Cn1c(Cl)cnc1C1CC(=O)c2cc(Cl)ccc2O1 (stereo unspecified)	-6	-6	45	-5.9*	23	77*	u	x	UPR XBP1 confirm=130*
Cc1ccccc1NC(=O)CSc1nc2cc3c(cc2cc1C)CCC3	-1	-10	42	0.13	-1	0	x	x
Cc1cccc(NS(=O)(=O)c2c(C)nc3scc(C)n3c2=O)c1	x	5	14	x	2	-6	x	x
COc1ccc(CNC(=O)COC(=O)c2ccc(Br)o2)cc1	x	-4	-20	x	0	-2	x	x
